Reference: ChEMBL document CHEMBL1926569, “Novel (E)-1-(4-methyl-2-(alkylamino)thiazol-5-yl)-3-arylprop-2-en-1-ones as potent antimicrobial agents” (2011)
≈ marks a conversion by molar mass, not a printed value.

Experiments:
[1] = system: Staphylococcus aureus; test: Antibacterial activity against Staphylococcus aureus ATCC 6538 incubated for 24 hrs followed by serial sub-cultivation for 24 hrs by microdilution method; type: functional; settings: ATCC 6538, 24 h
Method in brief: (§1)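 MBC: after the 24 h LB broth microdilution (1.0 × 10⁴ CFU per well, 160 rpm), wells were serially sub-cultured into fresh broth plates and incubated a further 24 h. MBC is the lowest concentration with no visible growth, taken as 99.5% killing of the original inoculum. Duplicate, repeated three times.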

[2] = system: Candida albicans; test: Ratio of bifonazole to compound for Candida albicans isolated from human; type: functional
[3] = system: Candida albicans; test: Antifungal activity against Candida albicans isolated from human after 72 hrs by serial dilution technique; type: functional
Method in brief: (§2)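 Modified microdilution in 96-well plates. Fungi were kept on malt agar at 4 °C. Spores were washed off in sterile 0.85% saline with 0.1% Tween 80. Compounds were dissolved at 1 mg/ml in 5% DMSO with 0.1% Tween 80 and added to malt broth with inoculum. Plates were shaken at 160 rpm for 72 h at 28 °C. Duplicate, repeated three times.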

[4] = system: Aspergillus niger; test: Ratio of bifonazole to compound for Aspergillus niger ATCC 6275; type: functional
[5] = system: Enterococcus faecalis; test: Antibacterial activity against Enterococcus faecalis isolated from human after 24 hrs by microdilution method; type: functional
Method in brief: (§3)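 Broth microdilution in 96-well plates. Bacterial suspensions were adjusted in sterile saline to 1.0 × 10⁵ CFU/ml, prepared daily and kept at 4 °C. Compound was added to LB broth with 1.0 × 10⁴ CFU per well and shaken at 160 rpm for 24 h at […] (so in the source). MIC is the lowest concentration with no visible growth under a binocular microscope. OD655 was also read. Duplicate, repeated three times.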

[6] = system: Talaromyces funiculosus; test: Ratio of bifonazole to compound for Penicillium funiculosum ATCC 36839; type: functional
[7] = system: Talaromyces funiculosus; test: Antifungal activity against Penicillium funiculosum ATCC 36839 after 72 hrs by serial dilution technique; type: functional; settings: ATCC 36839, 72 h; method in brief: as §2
[8] = system: Micrococcus flavus; test: Antibacterial activity against Micrococcus flavus ATCC 10240 after 24 hrs by microdilution method; type: functional; settings: ATCC 10240, 24 h; method in brief: as §3
[9] = system: Pseudomonas aeruginosa; test: Antibacterial activity against Pseudomonas aeruginosa ATCC 27853 incubated for 24 hrs followed by serial sub-cultivation for 24 hrs by microdilution; type: functional; settings: ATCC 27853, 24 h; method in brief: as §1
[10] = system: Aspergillus flavus; test: Antifungal activity against Aspergillus flavus ATCC 9643 incubated for 72 hrs followed by serial sub-cultivation for 72 hrs by serial dilution technique; type: functional; settings: ATCC 9643, 72 h
Method in brief: (§4)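 MFC: material from 72 h malt broth microdilution wells was serially sub-cultured into fresh broth plates and incubated a further 72 h at 28 °C. Fungicidal concentration is taken from growth after sub-culture. Duplicate, repeated three times.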

[11] = system: Pseudomonas aeruginosa; test: Ratio of ampicillin MIC to compound MIC for Pseudomonas aeruginosa ATCC 27853; type: functional
[12] = system: Micrococcus flavus; test: Antibacterial activity against Micrococcus flavus ATCC 10240 incubated for 24 hrs followed by serial sub-cultivation for 24 hrs by microdilution; type: functional; settings: ATCC 10240, 24 h; method in brief: as §1
[13] = system: Trichoderma viride; test: Ratio of bifonazole to compound for Trichoderma viride IAM 5061; type: functional
[14] = system: Candida albicans; test: Ratio of ketoconazole to compound for Candida albicans isolated from human; type: functional
[15] = system: Penicillium ochrochloron; test: Antifungal activity against Penicillium ochrochloron ATCC 9112 after 72 hrs by serial dilution technique; type: functional; settings: ATCC 9112, 72 h; method in brief: as §2
[16] = system: Penicillium ochrochloron; test: Ratio of bifonazole to compound for Penicillium ochrochloron ATCC 9112; type: functional
[17] = system: Trichoderma viride; test: Antifungal activity against Trichoderma viride IAM 5061 after 72 hrs by serial dilution technique; type: functional; settings: IAM 5061, 72 h; method in brief: as §2
[18] = system: Trichoderma viride; test: Antifungal activity against Trichoderma viride IAM 5061 incubated for 72 hrs followed by serial sub-cultivation for 72 hrs by serial dilution technique; type: functional; settings: IAM 5061, 72 h; method in brief: as §4
[19] = system: Talaromyces funiculosus; test: Antifungal activity against Penicillium funiculosum ATCC 36839 incubated for 72 hrs followed by serial sub-cultivation for 72 hrs by serial dilution technique; type: functional; settings: ATCC 36839, 72 h; method in brief: as §4
[20] = system: Candida albicans; test: Antifungal activity against Candida albicans isolated from human incubated for 72 hrs followed by serial sub-cultivation for 72 hrs by serial dilution technique; type: functional; method in brief: as §4
[21] = system: Aspergillus niger; test: Antifungal activity against Aspergillus niger ATCC 6275 incubated for 72 hrs followed by serial sub-cultivation for 72 hrs by serial dilution technique; type: functional; settings: ATCC 6275, 72 h; method in brief: as §4
[22] = system: Aspergillus niger; test: Antifungal activity against Aspergillus niger ATCC 6275 after 72 hrs by serial dilution technique; type: functional; settings: ATCC 6275, 72 h; method in brief: as §2
[23] = system: Aspergillus fumigatus; test: Antifungal activity against Aspergillus fumigatus isolated from human incubated for 72 hrs followed by serial sub-cultivation for 72 hrs by serial dilution technique; type: functional; method in brief: as §4
[24] = system: Salmonella typhimurium; test: Antibacterial activity against Salmonella Typhimurium ATCC 13311 after 24 hrs by microdilution method; type: functional, Salmonella enterica subsp. enterica serovar Typhimurium; settings: Salmonella enterica, ATCC 13311, 24 h; method in brief: as §3
[25] = system: Aspergillus ochraceus; test: Ratio of ketoconazole to compound for Aspergillus ochraceus ATCC 12066; type: functional
[26] = system: Aspergillus flavus; test: Antifungal activity against Aspergillus flavus ATCC 9643 after 72 hrs by serial dilution technique; type: functional; settings: ATCC 9643, 72 h; method in brief: as §2
[27] = system: Penicillium ochrochloron; test: Ratio of ketoconazole to compound for Penicillium ochrochloron ATCC 9112; type: functional
[28] = system: Listeria monocytogenes; test: Antibacterial activity against Listeria monocytogenes NCTC 7973 incubated for 24 hrs followed by serial sub-cultivation for 24 hrs by microdilution; type: functional; settings: NCTC 7973, 24 h; method in brief: as §1
[29] = system: Aspergillus ochraceus; test: Antifungal activity against Aspergillus ochraceus ATCC 12066 after 72 hrs by serial dilution technique; type: functional; settings: ATCC 12066, 72 h; method in brief: as §2
[30] = system: Aspergillus fumigatus; test: Ratio of ketoconazole to compound for Aspergillus fumigatus isolated from human; type: functional
[31] = system: Aspergillus ochraceus; test: Antifungal activity against Aspergillus ochraceus ATCC 12066 incubated for 72 hrs followed by serial sub-cultivation for 72 hrs by serial dilution technique; type: functional; settings: ATCC 12066, 72 h; method in brief: as §4
[32] = system: Penicillium ochrochloron; test: Antifungal activity against Penicillium ochrochloron ATCC 9112 incubated for 72 hrs followed by serial sub-cultivation for 72 hrs by serial dilution technique; type: functional; settings: ATCC 9112, 72 h; method in brief: as §4
[33] = system: Bacillus cereus; test: Antibacterial activity against clinical isolate of Bacillus cereus after 24 hrs by microdilution method; type: functional; method in brief: as §3
[34] = system: Aspergillus ochraceus; test: Ratio of bifonazole to compound for Aspergillus ochraceus ATCC 12066; type: functional
[35] = system: Salmonella typhimurium; test: Antibacterial activity against Salmonella Typhimurium ATCC 13311 incubated for 24 hrs followed by serial sub-cultivation for 24 hrs by microdilution; type: functional, Salmonella enterica subsp. enterica serovar Typhimurium; settings: Salmonella enterica, ATCC 13311, 24 h; method in brief: as §1
[36] = system: Enterococcus faecalis; test: Antibacterial activity against Enterococcus faecalis isolated from human incubated for 24 hrs followed by serial sub-cultivation for 24 hrs by microdilution; type: functional; method in brief: as §1
[37] = system: Listeria monocytogenes; test: Antibacterial activity against Listeria monocytogenes NCTC 7973 after 24 hrs by microdilution method; type: functional; settings: NCTC 7973, 24 h; method in brief: as §3
[38] = system: Pseudomonas aeruginosa; test: Antibacterial activity against Pseudomonas aeruginosa ATCC 27853 after 24 hrs by microdilution method; type: functional; settings: ATCC 27853, 24 h; method in brief: as §3
[39] = system: Escherichia coli; test: Antibacterial activity against Escherichia coli ATCC 35210 incubated for 24 hrs followed by serial sub-cultivation for 24 hrs by microdilution; type: functional; settings: ATCC 35210, 24 h; method in brief: as §1
[40] = system: Bacillus cereus; test: Antibacterial activity against clinical isolate of Bacillus cereus incubated for 24 hrs followed by serial sub-cultivation for 24 hrs by microdilution; type: functional; method in brief: as §1
[41] = system: Staphylococcus aureus; test: Antibacterial activity against Staphylococcus aureus ATCC 6538 after 24 hrs by microdilution method; type: functional; settings: ATCC 6538, 24 h; method in brief: as §3
[42] = system: Aspergillus ochraceus; test: Antifungal activity against Aspergillus ochraceus after 72 hrs by serial dilution technique
[43] = system: Escherichia coli; test: Antibacterial activity against Escherichia coli ATCC 35210 after 24 hrs by microdilution method; type: functional; settings: ATCC 35210, 24 h; method in brief: as §3

Compound: CCNc1nc(C)c(C(=O)/C=C/c2ccc(Cl)cc2)s1
- MBC [1]: 98 µM (≈ 30.1 µg/mL)
- Ratio [2]: 10
- MIC [3]: 32.7 µM (≈ 10 µg/mL)
- Ratio [4]: 10
- MIC [5]: 81.7 µM (≈ 25.1 µg/mL)
- Ratio [6]: 10
- MIC [7]: 32.7 µM (≈ 10 µg/mL)
- MIC [8]: 65.3 µM (≈ 20 µg/mL)
- MBC [9]: 98 µM (≈ 30.1 µg/mL)
- MFC [10]: 81.7 µM (≈ 25.1 µg/mL)
- Ratio [11]: 10
- MBC [12]: 81.7 µM (≈ 25.1 µg/mL)
- Ratio [13]: 10
- Ratio [14]: 10
- MIC [15]: 65.3 µM (≈ 20 µg/mL)
- Ratio [16]: 10
- MIC [17]: 32.7 µM (≈ 10 µg/mL)
- MFC [18]: 65.3 µM (≈ 20 µg/mL)
- MFC [19]: 65.3 µM (≈ 20 µg/mL)
- MFC [20]: 65.3 µM (≈ 20 µg/mL)
- MFC [21]: 81.7 µM (≈ 25.1 µg/mL)
- MIC [22]: 65.3 µM (≈ 20 µg/mL)
- MFC [23]: 65.3 µM (≈ 20 µg/mL)
- MIC [24]: 49 µM (≈ 15 µg/mL)
- Ratio [25]: 10
- MIC [26]: 65.3 µM (≈ 20 µg/mL)
- Ratio [27]: 10
- MBC [28]: 98 µM (≈ 30.1 µg/mL)
- MIC [29]: 65.3 µM (≈ 20 µg/mL)
- Ratio [30]: 10
- MFC [31]: 81.7 µM (≈ 25.1 µg/mL)
- MFC [32]: 81.7 µM (≈ 25.1 µg/mL)
- MIC [33]: 81.7 µM (≈ 25.1 µg/mL)
- Ratio [34]: 10
- MBC [35]: 49 µM (≈ 15 µg/mL)
- MBC [36]: 81.7 µM (≈ 25.1 µg/mL)
- MIC [37]: 98 µM (≈ 30.1 µg/mL)
- MIC [38]: 65.3 µM (≈ 20 µg/mL)
- MBC [39]: 98 µM (≈ 30.1 µg/mL)
- MBC [40]: 81.7 µM (≈ 25.1 µg/mL)
- MIC [41]: 98 µM (≈ 30.1 µg/mL)
- MIC [42]: 49 µM (≈ 15 µg/mL)
- MIC [43]: 65.3 µM (≈ 20 µg/mL)

Compound: CCNc1nc(C)c(C(=O)/C=C/c2cccc(F)c2)s1
- MBC [1]: 103 µM (≈ 30 µg/mL)
- Ratio [2]: 10
- MIC [3]: 34.5 µM (≈ 10 µg/mL)
- Ratio [4]: 10
- MIC [5]: 51.7 µM (≈ 15 µg/mL)
- Ratio [6]: 10
- MIC [7]: 34.5 µM (≈ 10 µg/mL)
- MIC [8]: 34.5 µM (≈ 10 µg/mL)
- MBC [9]: 68.9 µM (≈ 20 µg/mL)
- MFC [10]: 86.2 µM (≈ 25 µg/mL)
- Ratio [11]: 10
- MBC [12]: 86.2 µM (≈ 25 µg/mL)
- Ratio [13]: 10
- Ratio [14]: 10
- MIC [15]: 34.5 µM (≈ 10 µg/mL)
- Ratio [16]: 10
- MIC [17]: 34.5 µM (≈ 10 µg/mL)
- MFC [18]: 68.9 µM (≈ 20 µg/mL)
- MFC [19]: 68.9 µM (≈ 20 µg/mL)
- MFC [20]: 68.9 µM (≈ 20 µg/mL)
- MFC [21]: 68.9 µM (≈ 20 µg/mL)
- MIC [22]: 34.5 µM (≈ 10 µg/mL)
- MFC [23]: 68.9 µM (≈ 20 µg/mL)
- MIC [24]: 51.7 µM (≈ 15 µg/mL)
- Ratio [25]: 10
- MIC [26]: 68.9 µM (≈ 20 µg/mL)
- Ratio [27]: 10
- MBC [28]: 86.2 µM (≈ 25 µg/mL)
- MIC [29]: 68.9 µM (≈ 20 µg/mL)
- Ratio [30]: 10
- MFC [31]: 86.2 µM (≈ 25 µg/mL)
- MFC [32]: 68.9 µM (≈ 20 µg/mL)
- MIC [33]: 51.7 µM (≈ 15 µg/mL)
- Ratio [34]: 10
- MBC [35]: 51.7 µM (≈ 15 µg/mL)
- MBC [36]: 68.9 µM (≈ 20 µg/mL)
- MIC [37]: 86.2 µM (≈ 25 µg/mL)
- MIC [38]: 68.9 µM (≈ 20 µg/mL)
- MBC [39]: 86.2 µM (≈ 25 µg/mL)
- MBC [40]: 68.9 µM (≈ 20 µg/mL)
- MIC [41]: 68.9 µM (≈ 20 µg/mL)
- MIC [42]: 34.5 µM (≈ 10 µg/mL)
- MIC [43]: 68.9 µM (≈ 20 µg/mL)
